Converted amounts (≈) assume the structure as drawn.
Columns and labels:
[1] = Cytotoxicity against mouse RAW264.7 cells assessed as inhibition of cell viability at 50 uM after 72 hrs by MTT assay relative to control; format: cell-based; settings: read-out: INH
Summary of the method: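 RAW 264.7 mouse macrophage cells exposed to compound at 50 µM for 72 h. Viability assessed by cellular conversion of MTT to formazan.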

[2] = system: Mycobacterium tuberculosis; experiment: Antibacterial activity against Mycobacterium tuberculosis H37Rv ATCC 27294 assessed as growth inhibition after 28 days by agar dilution method; format: functional; settings: H37Rv ATCC 27294, 672 h
Summary of the method: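 Two-fold serial dilutions incorporated into Middlebrook 7H11 agar with OADC, final 50 to 0.78 µg/mL. Inoculum of 1 mg/mL (wet weight) in 0.05% Tween 80 saline, diluted 10⁻² to ~10⁷ cfu/mL. 5 µL spotted per tube, incubated at 37 °C for 28 days. MIC is the lowest concentration giving complete growth inhibition.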

[3] = biological target: T1, Pantothenate synthetase (Mycobacterium tuberculosis, UniProt P9WIL5); experiment: Inhibition of Mycobacterium tuberculosis pantothenate synthetase cloned in Escherichia coli BL21 (DE3) using ATP, beta-alanine, pantoic acid as substrate assessed as NAD+ production measured every 12 secs for 120 secs by spectrophotometric analysis
T1 sequence (P9WIL5 whole entry): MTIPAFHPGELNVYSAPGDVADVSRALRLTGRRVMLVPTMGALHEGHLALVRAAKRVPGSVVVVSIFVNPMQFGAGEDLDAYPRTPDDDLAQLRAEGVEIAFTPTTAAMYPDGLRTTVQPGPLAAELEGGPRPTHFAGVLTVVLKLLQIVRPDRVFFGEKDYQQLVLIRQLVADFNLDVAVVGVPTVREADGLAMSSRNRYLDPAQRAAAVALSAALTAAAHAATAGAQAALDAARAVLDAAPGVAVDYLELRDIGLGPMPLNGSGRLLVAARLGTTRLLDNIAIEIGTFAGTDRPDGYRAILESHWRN
Summary of the method: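 Same AMP-coupled NADH/A340 PS assay (NADH, pantoic acid, β-alanine, ATP, PEP, MgCl₂, myokinase, pyruvate kinase, LDH; reaction started with enzyme; read every 12 s for 120 s). IC₅₀ determined for compounds exceeding 60% inhibition at 100 µM, using rate-based % inhibition corrected for background.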

[4] = biological target: T2, Pantothenate synthetase (Mycobacterium tuberculosis) (UniProt P9WIL5); experiment: Inhibition of Mycobacterium tuberculosis pantothenate synthetase cloned in Escherichia coli BL21 (DE3) using ATP, beta-alanine, pantoic acid as substrate assessed as NAD+ production at 100 uM measured every 12 secs for 120 secs by spectrophotometric analysis relative to control
T2 sequence (whole entry): T1 sequence (P9WIL5 whole entry)
Summary of the method: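 Coupled assay linking AMP from β-alanine plus pantoate condensation to NADH oxidation via myokinase, pyruvate kinase and lactate dehydrogenase. Mix held NADH, pantoic acid, β-alanine, ATP, phosphoenolpyruvate and MgCl₂ in buffer; compound (100 µM) added; reaction started with PS. A340 read every 12 s for 120 s. % inhibition = 100 × (1 − (compound rate − background)/(full rate − background)).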

[5] = biological target: T1, Pantothenate synthetase; experiment: Binding affinity to Mycobacterium tuberculosis pantothenate synthetase

Row | Structure (SMILES) | cytotoxicity at 72 h, 50 µM [1] [%] | MIC [2] [µM] | IC50 [3] [µM] | inhibition [4] [%] | Kd [5] [µM]
1 | O=C(Nc1ccc([N+](=O)[O-])cc1)N1CCc2c(c(-c3ccccc3)nn2C(=O)c2ccccc2)C1 | 0 | 26.7 (≈ 12.5 µg/mL) | 21.8 | 95.7 | 
2 | CCOc1ccc(NC(=O)N2CCc3c(c(-c4ccccc4)nn3C(=O)c3ccccc3)C2)cc1 | 0 | > 107 |  | 47.2 | 
3 | Cc1ccc(NC(=O)N2CCc3c(c(-c4ccccc4)nn3C(=O)C3CCCCC3)C2)cc1 | 15.1 | 56.5 (≈ 25 µg/mL) |  | 40.8 | 
4 | O=C(c1ccccc1)n1nc(-c2ccccc2)c2c1CCN(C(=S)Nc1ccc(F)cc1)C2 | 0.5 | 110 (≈ 50 µg/mL) |  | 43.5 | 
5 | NNC(=O)c1ccncc1 [ISONIAZID] |  | 0.72 (≈ 0.0987 µg/mL) |  | 0 | 
6 | Cc1ccc2c(c1)C=C(C(=O)NS(=O)(=O)c1cc3ccccc3o1)C2CC(=O)O (configuration not stated) |  |  |  |  | 1.8
7 | O=C(C1CCCCC1)n1nc(-c2ccccc2)c2c1CCN(S(=O)(=O)c1cccs1)C2 | 8.1 | 54.9 (≈ 25 µg/mL) |  | 52 | 
8 | O=C(Nc1ccc(Br)cc1)N1CCc2c(c(-c3ccccc3)nn2C(=O)c2ccccc2)C1 | 42 | 99.7 (≈ 50 µg/mL) | 82.1 | 60.6 | 
9 | O=C(Nc1cccc2ccccc12)N1CCc2c(c(-c3ccccc3)nn2C(=O)c2ccccc2)C1 | 4.7 | 48.8 (≈ 23.1 µg/mL) | 38.2 | 89.8 | 
10 | Cc1ccc(NC(=S)N2CCc3c(c(-c4ccccc4)nn3C(=O)C3CCCCC3)C2)cc1 | 27.8 | 51.1 (≈ 23.4 µg/mL) |  | 50.5 | 
11 | Cc1ccc(NC(=O)N2CCc3c(c(-c4ccccc4)nn3C(=O)c3ccccc3)C2)cc1 | 57.1 | 114 (≈ 49.8 µg/mL) |  | 49.4 | 
12 | C=CCNC(=S)N1CCc2c(c(-c3ccccc3)nn2C(=O)c2ccccc2)C1 | 6 | > 124 |  | 41.7 | 
13 | CC(=O)c1ccc(S(=O)(=O)N2CCc3c(c(-c4ccccc4)nn3C(=O)C3CCCCC3)C2)cc1 | 11.5 | 50.8 (≈ 25 µg/mL) |  | 39.2 | 
14 | O=C(c1ccccc1)n1nc(-c2ccccc2)c2c1CCN(S(=O)(=O)c1ccc(F)cc1)C2 | 0 | 54.2 (≈ 25 µg/mL) | 38.6 | 77 | 
15 | CC(=O)c1ccc(S(=O)(=O)N2CCc3c(c(-c4ccccc4)nn3C(=O)c3ccccc3)C2)cc1 | 5.3 | 51.5 (≈ 25 µg/mL) | 39.1 | 78.5 | 
16 | O=C(C1CCCCC1)n1nc(-c2ccccc2)c2c1CCN(C(=S)Nc1ccc([N+](=O)[O-])cc1)C2 | 0 | 53.5 (≈ 26.2 µg/mL) |  | 47.3 | 
17 | O=C(NCc1ccccc1)N1CCc2c(c(-c3ccccc3)nn2C(=O)C2CCCCC2)C1 | 35.7 | 54.5 (≈ 24.1 µg/mL) |  | 49.1 | 
18 | O=C(Nc1ccc(Cl)cc1)N1CCc2c(c(-c3ccccc3)nn2C(=O)C2CCCCC2)C1 | 4 | 108 (≈ 50 µg/mL) |  | 54.7 | 
19 | Cc1ccc(S(=O)(=O)N2CCc3c(c(-c4ccccc4)nn3C(=O)c3ccccc3)C2)cc1 | 0 | 109 (≈ 50 µg/mL) |  | 9 | 
20 | O=C(C1CCCCC1)n1nc(-c2ccccc2)c2c1CCN(C(=S)Nc1ccc(Cl)cc1)C2 | 51.1 | 109 (≈ 52.2 µg/mL) |  | 56.3 | 
21 | O=C(Nc1ccc(Cl)cc1)N1CCc2c(c(-c3ccccc3)nn2C(=O)c2ccccc2)C1 | 4.9 | 109 (≈ 50 µg/mL) |  | 40.2 | 
22 | Cc1ccc(NC(=S)N2CCc3c(c(-c4ccccc4)nn3C(=O)c3ccccc3)C2)cc1 | 0 | > 110 |  | 23.9 | 

Row | Structure (SMILES) | cytotoxicity at 72 h, 50 µM [1] [%] | MIC [2] [µM] | IC50 [3] [µM] | inhibition [4] [%] | Kd [5] [µM]
23 | CC(=O)c1ccc(NC(=O)N2CCc3c(c(-c4ccccc4)nn3C(=O)C3CCCCC3)C2)cc1 | 22.5 | 108 (≈ 50.9 µg/mL) |  | 51.4 | 
24 | Cc1ccc(S(=O)(=O)N2CCc3c(c(-c4ccccc4)nn3C(=O)C3CCCCC3)C2)cc1 | 0 | 53.9 (≈ 25 µg/mL) |  | 41.6 | 
25 | O=C(c1ccccc1)n1nc(-c2ccccc2)c2c1CCN(S(=O)(=O)c1ccc([N+](=O)[O-])cc1)C2 | 18.6 | 25.6 (≈ 12.5 µg/mL) |  | 39.7 | 
26 | O=C(C1CCCCC1)n1nc(-c2ccccc2)c2c1CCN(S(=O)(=O)c1ccc(F)cc1)C2 | 1.4 | 53.5 (≈ 25 µg/mL) |  | 46.8 | 
27 | COc1ccc(NC(=O)N2CCc3c(c(-c4ccccc4)nn3C(=O)C3CCCCC3)C2)cc1 | 52.5 | 109 (≈ 50 µg/mL) |  | 38.7 | 
28 | O=C(Nc1ccc(Br)cc1)N1CCc2c(c(-c3ccccc3)nn2C(=O)C2CCCCC2)C1 | 0 | 98.5 (≈ 50 µg/mL) |  | 50.5 | 
29 | CCOc1ccc(NC(=O)N2CCc3c(c(-c4ccccc4)nn3C(=O)C3CCCCC3)C2)cc1 | 4.9 | 106 (≈ 50 µg/mL) |  | 48.5 | 
30 | CC(C)(C)OC(=O)N1CCc2[nH]nc(-c3ccccc3)c2C1 |  | 26.7 (≈ 7.99 µg/mL) | 21.8 |  | 
31 | CC(=O)c1ccc(NC(=O)N2CCc3c(c(-c4ccccc4)nn3C(=O)c3ccccc3)C2)cc1 | 12.8 | > 108 |  | 43.7 | 
32 | O=C(c1ccccc1)n1nc(-c2ccccc2)c2c1CCN(C(=S)NCc1ccccc1)C2 | 0 | 110 (≈ 50 µg/mL) |  | 52.1 | 
33 | O=C(C1CCCCC1)n1nc(-c2ccccc2)c2c1CCN(C(=S)Nc1ccc(F)cc1)C2 | 58.4 | 105 (≈ 48.7 µg/mL) |  | 49.2 | 
34 | COc1ccc(NC(=S)N2CCc3c(c(-c4ccccc4)nn3C(=O)c3ccccc3)C2)cc1 | 0 | 107 (≈ 50 µg/mL) |  | 10.2 | 
35 | O=C(Nc1cccc2ccccc12)N1CCc2c(c(-c3ccccc3)nn2C(=O)C2CCCCC2)C1 | 4.1 | 52.2 (≈ 25 µg/mL) |  | 50.9 | 
36 | O=C(NCc1ccccc1)N1CCc2c(c(-c3ccccc3)nn2C(=O)c2ccccc2)C1 | 0.7 | 114 (≈ 49.8 µg/mL) |  | 46.2 | 
37 | CC(C)NC(=O)N1CCc2c(c(-c3ccccc3)nn2C(=O)c2ccccc2)C1 | 10.6 | 129 (≈ 50 µg/mL) |  | 40.9 | 
38 | O=C(C1CCCCC1)n1nc(-c2ccccc2)c2c1CCN(C(=S)NCc1ccccc1)C2 | 20.6 | 108 (≈ 49.5 µg/mL) |  | 51.4 | 
39 | O=C(c1ccccc1)n1nc(-c2ccccc2)c2c1CCN(S(=O)(=O)c1cccs1)C2 | 6.8 | 55.6 (≈ 25 µg/mL) |  | 48.7 | 
40 | O=C(C1CCCCC1)n1nc(-c2ccccc2)c2c1CCN(S(=O)(=O)c1ccc([N+](=O)[O-])cc1)C2 | 8.3 | 50.5 (≈ 25 µg/mL) |  | 50.2 | 
41 | O=C(c1ccccc1)n1nc(-c2ccccc2)c2c1CCN(C(=S)Nc1ccc(Cl)cc1)C2 | 0 | 106 (≈ 50 µg/mL) |  | 37.7 | 
42 | CC[C@@H](CO)NCCN[C@@H](CC)CO [ETHAMBUTOL] |  | 15.3 (≈ 3.12 µg/mL) |  | 0 | 
43 | O=C(Nc1ccc([N+](=O)[O-])cc1)N1CCc2c(c(-c3ccccc3)nn2C(=O)C2CCCCC2)C1 | 14.9 | 52.8 (≈ 25 µg/mL) |  | 50.8 | 
44 | COc1ccc(NC(=S)N2CCc3c(c(-c4ccccc4)nn3C(=O)C3CCCCC3)C2)cc1 | 9.5 | 102 (≈ 48.3 µg/mL) |  | 50.6 | 
